Reference: ChEMBL document CHEMBL3576806, “Design and synthesis of novel arctigenin analogues for the amelioration of metabolic disorders” (ACS Med Chem Lett, 2015)
Active and inactive are the calls of the source. The rule behind the calls is not given here.

Key:
[1] = test system: L6; assay: Increase in glucose uptake in rat L6 cells at 24 uM pre-treated with compound for 30 mins using 2-deoxy-D-[1,2-3H]glucose and measured after 2 hrs […] by liquid scintillation counting method; format: functional
In short: (§1)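 L6 myotubes exposed to compound for 2 h at 1.5, 3, 6, 12 or 24 μM; 2-deoxyglucose uptake expressed as fold over untreated control; 3 μM (−)-arctigenin run alongside as positive control; mean ± SEM of 3 independent experiments.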

[2] = test system: L6; assay: Increase in glucose uptake in rat L6 cells at 24 uM pre-treated with compound for 30 mins using 2-deoxy-D-[1,2-3H]glucose and measured after 2 hrs by liquid scintillation counting method; format: functional; in short: as §1
[3] = test system: L6; assay: Ratio of glucose uptake in rat L6 cells at 24 uM after 2 hrs to glucose uptake in rat L6 cells at 24 uM after 2 hrs in presence of 3 uM (-)-arctigenin; format: functional
In short: (§2)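 Glucose uptake in L6 myotubes after 2 h compound exposure divided by uptake with the 3 μM (−)-arctigenin positive control run in parallel.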

[4] = test system: L6; assay: Increase in glucose uptake in rat L6 cells at 3 umol/L pre-treated with compound for 30 mins using 2-deoxy-D-[1,2-3H]glucose and measured after 2 hrs by liquid scintillation counting method relative to control; format: functional; in short: as §1
[5] = test system: L6; assay: Increase in glucose uptake in rat L6 cells at 3 uM pre-treated with compound for 30 mins using 2-deoxy-D-[1,2-3H]glucose and measured after 2 hrs by liquid scintillation counting method; format: functional; in short: as §1
[6] = test system: L6; assay: Increase in glucose uptake in rat L6 cells at 3 uM […] using 2-deoxy-D-[1,2-3H]glucose and measured after 2 hrs […] by liquid scintillation counting method; format: functional; in short: as §1
[7] = test system: L6; assay: Ratio of glucose uptake in rat L6 cells at 3 uM after 2 hrs to glucose uptake in rat L6 cells at 3 uM after 2 hrs in presence of 3 uM (-)-arctigenin; format: functional; in short: as §2
[8] = test system: L6; assay: Ratio of glucose uptake in rat L6 cells at 1.5 uM after 2 hrs to glucose uptake in rat L6 cells at 1.5 uM after 2 hrs in presence of 3 uM (-)-arctigenin; format: functional; in short: as §2
[9] = test system: L6; assay: Increase in glucose uptake in rat L6 cells at 1.5 uM pre-treated with compound for 30 mins using 2-deoxy-D-[1,2-3H]glucose and measured after 2 hrs by liquid scintillation counting method; format: functional; in short: as §1
[10] = test system: L6; assay: Increase in glucose uptake in rat L6 cells at 1.5 uM pre-treated with compound for 30 mins using 2-deoxy-D-[1,2-3H]glucose and measured after 2 hrs in presence of 3 uM (-)-arctigenin by liquid scintillation counting method; format: functional; in short: as §1
[11] = test system: L6; assay: Ratio of glucose uptake in rat L6 cells at 12 uM after 2 hrs to glucose uptake in rat L6 cells at 12 uM after 2 hrs in presence of 3 uM (-)-arctigenin; format: functional; in short: as §2
[12] = test system: L6; assay: Increase in glucose uptake in rat L6 cells at 12 uM pre-treated with compound for 30 mins using 2-deoxy-D-[1,2-3H]glucose and measured after 2 hrs by liquid scintillation counting method; format: functional; in short: as §1
[13] = test system: L6; assay: Increase in glucose uptake in rat L6 cells at 12 uM pre-treated with compound for 30 mins using 2-deoxy-D-[1,2-3H]glucose and measured after 2 hrs […] by liquid scintillation counting method; format: functional; in short: as §1
[14] = test system: L6; assay: Induction of AMPK activation in rat L6 cells assessed as increase in ACC phosphorylation at 3 uM incubated for 2 hrs by Western blotting method; format: cell-based
In short: (§3)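 L6 myotubes treated 2 h at the stated concentrations; phosphorylated AMPK and phosphorylated ACC detected by immunoblot.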

[15] = test system: L6; assay: Ratio of glucose uptake in rat L6 cells at 6 uM after 2 hrs to glucose uptake in rat L6 cells at 6 uM after 2 hrs in presence of 3 uM (-)-arctigenin; format: functional; in short: as §2
[16] = test system: L6; assay: Induction of AMPK activation in rat L6 cells assessed as increase in ACC phosphorylation at 6 uM incubated for 2 hrs by Western blotting method; format: cell-based; in short: as §3
[17] = test system: L6; assay: Increase in glucose uptake in rat L6 cells at 6 uM pre-treated with compound for 30 mins using 2-deoxy-D-[1,2-3H]glucose and measured after 2 hrs […] by liquid scintillation counting method; format: functional; in short: as §1
[18] = test system: L6; assay: Induction of AMPK phosphorylation in rat L6 cells at 1.5 uM incubated for 2 hrs by Western blotting method; format: cell-based; in short: as §3
[19] = test system: L6; assay: Increase in glucose uptake in rat L6 cells at 6 uM pre-treated with compound for 30 mins using 2-deoxy-D-[1,2-3H]glucose and measured after 2 hrs by liquid scintillation counting method; format: functional; in short: as §1
[20] = test system: L6; assay: Induction of AMPK phosphorylation in rat L6 cells at 3 uM incubated for 2 hrs by Western blotting method; format: cell-based; in short: as §3
[21] = test system: L6; assay: Induction of AMPK activation in rat L6 cells assessed as increase in ACC phosphorylation at 1.5 uM incubated for 2 hrs by Western blotting method; format: cell-based; in short: as §3
[22] = test system: L6; assay: Induction of AMPK phosphorylation in rat L6 cells at 6 uM incubated for 2 hrs by Western blotting method; format: cell-based; in short: as §3

SMILES: COc1ccc(C[C@H]2COC(=O)[C@@H]2Cc2ccc(O)c(OC)c2)cc1
- Activity [1]: 262.4%
- Activity [2]: 235.1%
- Ratio [3]: 0.896

SMILES: COc1cc(C[C@H]2C(=O)CC[C@@H]2Cc2ccc(OC)c(OC)c2)ccc1O
- fold change (FC) [4]: 2.08

SMILES: COc1ccc(C[C@H]2COC(=O)[C@@H]2Cc2ccc(O)c(O)c2)cc1OC
- Activity [5]: 243.2%
- Activity [6]: 238.9%
- Ratio [7]: 1.018

SMILES: COc1cc(C[C@H]2C(=O)OC[C@@H]2Cc2ccc3c(c2)OCO3)ccc1O
- Ratio [8]: 0.496
- Activity [9]: 131.7%
- Activity [10]: 265.3%

SMILES: COc1cccc(C[C@H]2C(=O)OC[C@@H]2Cc2ccc(OC)c(OC)c2)c1
- Ratio [11]: 0.564
- Activity [12]: 119.2%
- Activity [13]: 211.3%

SMILES: COc1ccc(C[C@H]2COC(=O)[C@@H]2Cc2ccc(O)cc2)cc1OC
- Ratio [11]: 0.895
- Activity [12]: 179.5%
- Activity [13]: 200.6%

SMILES: COc1ccc(C[C@H]2COC(=O)[C@@H]2Cc2ccccc2Cl)cc1OC
- Activity [5]: 112.4%
- Activity [6]: 206.4%
- Ratio [7]: 0.545

SMILES: COc1ccc(C[C@H]2COC(=O)[C@@H]2Cc2ccc(Cl)cc2)cc1OC
- Activity [14]: Active
- Ratio [15]: 1.03
- Activity [16]: Active
- Activity [17]: 185.5%
- Activity [18]: Active
- Activity [19]: 191.1%
- Activity [20]: Active
- Activity [21]: Active
- Activity [22]: Active

SMILES: COc1ccc(C[C@H]2COC(=O)[C@@H]2Cc2ccc(OC)c(OC)c2)cc1OC
- Activity [5]: 137.1%
- Activity [6]: 237.6%
- Ratio [7]: 0.577

SMILES: COc1ccc(C[C@H]2C(=O)OC[C@@H]2Cc2ccc(OC)c(OC)c2)cc1
- Ratio [8]: 0.595
- Activity [9]: 108.4%
- Activity [10]: 182.1%

SMILES: COc1ccc(C[C@H]2C(=O)OC[C@@H]2Cc2ccc(OC)c(OC)c2)cc1O
- Ratio [8]: 0.531
- Activity [9]: 100.4%
- Activity [10]: 188.9%

SMILES: COc1ccc(C[C@H]2COC(=O)[C@@H]2Cc2ccc(Br)cc2)cc1OC
- Ratio [15]: 0.654
- Activity [17]: 269.2%
- Activity [19]: 176%

SMILES: COc1ccc(C[C@H]2COC(=O)[C@@H]2Cc2ccc(F)cc2)cc1OC
- Ratio [8]: 0.486
- Activity [9]: 116.4%
- Activity [10]: 239.6%
